≈ marks a conversion by molar mass, not a printed value.
Experiments:
Escherichia coli [1] = experiment: Antibacterial activity against quinolone resistance Escherichia coli isolate ELZ4251 harboring gyrA/parC mutant by CLSI M100-S17 protocol based method; type: functional
Acinetobacter baumannii [2] = experiment: Antibacterial activity against wild type Acinetobacter baumannii ATCC BAA-747 by CLSI M100-S17 protocol based method; type: functional
Klebsiella pneumoniae = experiment: Antibacterial activity against wild type Klebsiella pneumoniae ATCC 35657 by CLSI M100-S17 protocol based method; type: functional
Acinetobacter baumannii [3] = experiment: Antibacterial activity against fluoroquinolone resistant Acinetobacter baumannii isolate MMX2240 by CLSI M100-S17 protocol based method; type: functional
Escherichia coli [4] = experiment: Antibacterial activity against wild type Escherichia coli ATCC 25922 in presence of HSA by CLSI M100-S17 protocol based method; type: functional
Escherichia coli [5] = experiment: Selectivity ratio of MIC for wild type Escherichia coli ATCC 25922 in presence of HSA to MIC for wild type Escherichia coli ATCC 25922; type: functional
Escherichia coli [6] = experiment: Antibacterial activity against wild type Escherichia coli ATCC 25922 by CLSI M100-S17 protocol based method; type: functional
[7] = Inhibition of His tagged Escherichia coli ATCC 25922 DNA gyrase A expressed in Escherichia coli BL21 (DE3) pLysS cells assessed as reduction in enzyme-mediated supercoiling of relaxed plasmid DNA pNO1 after 30 mins in presence of biotinylated TFO1 by fluorescence assay
Escherichia coli [8] = experiment: Antibacterial activity against fluoroquinolone resistant Escherichia coli SKM18 by CLSI M100-S17 protocol based method; type: functional
[9] = Inhibition of Escherichia coli DNA topoisomerase 4 assessed as reduction in decatenation activity using kinetoplast concatenated DNA as substrate after 30 mins by picogreen dye based fluorescence assay
Acinetobacter baumannii [10] = experiment: Antibacterial activity against beta-lactam resistant Acinetobacter baumannii by broth microdilution method; type: functional; conditions: Acinetobacter baumannii
In short: (§1)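 MICs were determined by CLSI broth methods, except that organisms were grown in brain–heart–infusion medium. The panel comprised wild-type and resistant E. coli and A. baumannii strains, including 12 strains whose details are given by reference.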

Acinetobacter baumannii [11] = experiment: Antibacterial activity against quinolone resistant Acinetobacter baumannii by broth microdilution method; type: functional; conditions: Acinetobacter baumannii; in short: as §1
[12] = Oral bioavailability in CD1 mouse plasma by LC-MS/MS analysis; type: ADME, organism-based
Escherichia coli [13] = experiment: Antibacterial activity against aminoglycoside resistant Escherichia coli by broth microdilution method; type: functional; conditions: Escherichia coli; for MIC: read-out: MIC; in short: as §1
[14] = Fraction unbound in mouse plasma at 1 uM by equilibrium dialysis method; type: ADME, cell-free
Mus musculus [15] = experiment: Volume of distribution at steady state in CD1 mouse plasma at 10 mg/kg, iv by LC-MS/MS analysis; type: ADME, organism-based; conditions: in vivo
Escherichia coli [16] = experiment: Antibacterial activity against quinolone resistant Escherichia coli by broth microdilution method; type: functional; conditions: Escherichia coli; for MIC: read-out: MIC; in short: as §1
Mus musculus [17] = experiment: Terminal half life in CD1 mouse plasma at 10 mg/kg, iv by LC-MS/MS analysis; type: ADME, organism-based; conditions: in vivo
Acinetobacter baumannii [18] = experiment: Antibacterial activity against multidrug resistant Acinetobacter baumannii by broth microdilution method; type: functional; conditions: Acinetobacter baumannii; in short: as §1
Escherichia coli [19] = experiment: Antibacterial activity against wild type Escherichia coli by broth microdilution method; type: functional; in short: as §1
Acinetobacter baumannii [20] = experiment: Antibacterial activity against aminoglycoside resistant Acinetobacter baumannii by broth microdilution method; type: functional; conditions: Acinetobacter baumannii; in short: as §1
Acinetobacter baumannii [21] = experiment: Antibacterial activity against carbapenem resistant Acinetobacter baumannii by broth microdilution method; type: functional; conditions: Acinetobacter baumannii; in short: as §1
Acinetobacter baumannii [22] = experiment: Antibacterial activity against wild type Acinetobacter baumannii by broth microdilution method; type: functional; in short: as §1
Escherichia coli [23] = experiment: Antibacterial activity against beta-lactam resistant Escherichia coli by broth microdilution method; type: functional; conditions: Escherichia coli; for MIC: read-out: MIC; in short: as §1
Escherichia coli [24] = experiment: Antibacterial activity against multidrug resistant Escherichia coli by broth microdilution method; type: functional; conditions: Escherichia coli; for MIC: read-out: MIC; in short: as §1
Mus musculus [25] = experiment: AUC (0 to 24 hrs) in CD1 mouse plasma at 10 mg/kg, iv by LC-MS/MS analysis; type: ADME, organism-based; design: time < 24 hr, dose 10 mg/kg, route intravenous; conditions: in vivo
In short: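 CD-1 mice given a single 10 mg/kg iv dose (n = 3), in either 10% DMSO plus 1% Tween 80 in pH 8.0 phosphate buffer or 20% (2-hydroxypropyl)-β-cyclodextrin in pH 4.0 citrate buffer; plasma exposure measured.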

## CNCc1cc2cc3c(cc2n1C)CCCc1c-3[nH]c(=O)c(C(=O)O)c1O
Escherichia coli [1]
  MIC: 0.8 µg/mL (≈ 2.18 µM)
Acinetobacter baumannii [2]
  MIC: 1.6 µg/mL (≈ 4.35 µM)
Klebsiella pneumoniae
  MIC: 0.39 µg/mL (≈ 1.06 µM)
Acinetobacter baumannii [3]
  MIC: 1.6 µg/mL (≈ 4.35 µM)
Escherichia coli [4]
  MIC: 3.1 µg/mL
Escherichia coli [5]
  Ratio: 4 - 16
Escherichia coli [6]
  MIC: 0.39 µg/mL (≈ 1.06 µM)
[7]
  IC50: 0.1 µM
Escherichia coli [8]
  MIC: 0.39 µg/mL (≈ 1.06 µM)
[9]
  IC50: 3.7 µM

## Cn1c(CN2CCCC2)cc2cc3c(cc21)CCCc1c-3[nH]c(=O)c(C(=O)O)c1O
Acinetobacter baumannii [10]
  MIC50: 2 µg/mL (≈ 4.91 µM)
  MIC90: 16 µg/mL (≈ 39.3 µM)
Acinetobacter baumannii [10]; read-out: MIC
  MIC: 0.12 to 16 µg/mL (≈ 0.295 to 39.3 µM)
Escherichia coli [1]
  MIC: 1.6 µg/mL (≈ 3.93 µM)
Acinetobacter baumannii [11]
  MIC50: 2 µg/mL (≈ 4.91 µM)
  MIC90: 16 µg/mL (≈ 39.3 µM)
Acinetobacter baumannii [11]; read-out: MIC
  MIC: 0.12 to 16 µg/mL (≈ 0.295 to 39.3 µM)
[12]
  bioavailability: 33%
Escherichia coli [13]
  MIC90: 0.5 µg/mL (≈ 1.23 µM)
  MIC: 0.12 to 0.5 µg/mL (≈ 0.295 to 1.23 µM)
[14]
  Fu: 0.11
Acinetobacter baumannii [2]
  MIC: 0.78 µg/mL (≈ 1.91 µM)
Klebsiella pneumoniae
  MIC: 0.78 µg/mL (≈ 1.91 µM)
Mus musculus [15]
  Vdss: 8.1 L/kg
Escherichia coli [16]
  MIC90: 0.5 µg/mL (≈ 1.23 µM)
  MIC: 0.12 to 0.5 µg/mL (≈ 0.295 to 1.23 µM)
Acinetobacter baumannii [3]
  MIC: 1.6 µg/mL (≈ 3.93 µM)
Escherichia coli [4]
  MIC: 6.3 µg/mL
Mus musculus [17]
  beta t1/2: 2.8 h
Escherichia coli [6]
  MIC: 0.78 µg/mL (≈ 1.91 µM)
Acinetobacter baumannii [18]
  MIC50: 2 µg/mL (≈ 4.91 µM)
  MIC90: 16 µg/mL (≈ 39.3 µM)
Acinetobacter baumannii [18]; read-out: MIC
  MIC: 0.12 to 16 µg/mL (≈ 0.295 to 39.3 µM)
Escherichia coli [19]
  MIC90: 0.5 µg/mL (≈ 1.23 µM)
Acinetobacter baumannii [20]
  MIC50: 2 µg/mL (≈ 4.91 µM)
  MIC90: 16 µg/mL (≈ 39.3 µM)
Acinetobacter baumannii [20]; read-out: MIC
  MIC: 0.12 to 16 µg/mL (≈ 0.295 to 39.3 µM)
Acinetobacter baumannii [21]
  MIC50: 2 µg/mL (≈ 4.91 µM)
  MIC90: 16 µg/mL (≈ 39.3 µM)
Acinetobacter baumannii [21]; read-out: MIC
  MIC: 0.12 to 16 µg/mL (≈ 0.295 to 39.3 µM)
Escherichia coli [8]
  MIC: 0.78 µg/mL (≈ 1.91 µM)
Acinetobacter baumannii [22]
  MIC50: 2 µg/mL (≈ 4.91 µM)
  MIC90: 16 µg/mL (≈ 39.3 µM)
Escherichia coli [23]
  MIC90: 0.5 µg/mL (≈ 1.23 µM)
  MIC: 0.12 to 0.5 µg/mL (≈ 0.295 to 1.23 µM)
Escherichia coli [24]
  MIC90: 0.5 µg/mL (≈ 1.23 µM)
  MIC: 0.12 to 0.5 µg/mL (≈ 0.295 to 1.23 µM)
Mus musculus [25]
  AUC: 4050 ng·h/mL

## CCNCc1cc2cc3c(cc2n1C)CCCCc1c-3[nH]c(=O)c(C(=O)O)c1O
Escherichia coli [6]
  MIC: 0.78 µg/mL (≈ 1.97 µM)
[7]
  IC50: 0.8 µM
Escherichia coli [8]
  MIC: 3.1 µg/mL (≈ 7.84 µM)
[9]
  IC50: 15.3 µM

## CCNCc1cc2cc3c(cc2n1C)Cc1c-3[nH]c(=O)c(C(=O)O)c1O
Escherichia coli [6]
  MIC: > 62.5 µg/mL
[7]
  IC50: > 11.1 µM
Escherichia coli [8]
  MIC: > 62.5 µg/mL
[9]
  IC50: > 11.1 µM

## CN(C)Cc1cc2cc3c(cc2n1C)OCCc1c-3[nH]c(=O)c(C(=O)O)c1O
Acinetobacter baumannii [10]
  MIC50: 2 µg/mL (≈ 5.22 µM)
  MIC90: 16 µg/mL (≈ 41.7 µM)
Escherichia coli [1]
  MIC: 1.6 µg/mL (≈ 4.17 µM)
Acinetobacter baumannii [11]
  MIC50: 2 µg/mL (≈ 5.22 µM)
  MIC90: 16 µg/mL (≈ 41.7 µM)
Escherichia coli [13]
  MIC50: 0.5 µg/mL (≈ 1.3 µM)
  MIC90: 2 µg/mL (≈ 5.22 µM)
  MIC: 0.25 to 8 µg/mL (≈ 0.652 to 20.9 µM)
[14]
  Fu: 0.21
Acinetobacter baumannii [2]
  MIC: 2 µg/mL (≈ 5.22 µM)
Klebsiella pneumoniae
  MIC: 1 µg/mL (≈ 2.61 µM)
Mus musculus [15]
  Vdss: 7.6 L/kg
Escherichia coli [16]
  MIC50: 0.5 µg/mL (≈ 1.3 µM)
  MIC90: 2 µg/mL (≈ 5.22 µM)
  MIC: 0.25 to 8 µg/mL (≈ 0.652 to 20.9 µM)
Acinetobacter baumannii [3]
  MIC: 3.9 µg/mL (≈ 10.2 µM)
Escherichia coli [4]
  MIC: 2 µg/mL
Escherichia coli [5]
  Ratio: 2 - 4
Mus musculus [17]
  beta t1/2: 3.1 h
Escherichia coli [6]
  MIC: 1 µg/mL (≈ 2.61 µM)
Acinetobacter baumannii [18]
  MIC50: 2 µg/mL (≈ 5.22 µM)
  MIC90: 16 µg/mL (≈ 41.7 µM)
Escherichia coli [19]
  MIC50: 0.5 µg/mL (≈ 1.3 µM)
  MIC90: 2 µg/mL (≈ 5.22 µM)
Acinetobacter baumannii [20]
  MIC50: 2 µg/mL (≈ 5.22 µM)
  MIC90: 16 µg/mL (≈ 41.7 µM)
Acinetobacter baumannii [21]
  MIC50: 2 µg/mL (≈ 5.22 µM)
  MIC90: 16 µg/mL (≈ 41.7 µM)
Escherichia coli [8]
  MIC: 1 µg/mL (≈ 2.61 µM)
Acinetobacter baumannii [22]
  MIC: 0.25 to 16 µg/mL (≈ 0.652 to 41.7 µM)
  MIC50: 2 µg/mL (≈ 5.22 µM)
  MIC90: 16 µg/mL (≈ 41.7 µM)
Escherichia coli [23]
  MIC50: 0.5 µg/mL (≈ 1.3 µM)
  MIC90: 2 µg/mL (≈ 5.22 µM)
  MIC: 0.25 to 8 µg/mL (≈ 0.652 to 20.9 µM)
Escherichia coli [24]
  MIC50: 0.5 µg/mL (≈ 1.3 µM)
  MIC90: 2 µg/mL (≈ 5.22 µM)
  MIC: 0.25 to 8 µg/mL (≈ 0.652 to 20.9 µM)
Mus musculus [25]
  AUC: 2930 ng·h/mL

Reference: ChEMBL document CHEMBL4190388, “Discovery and Optimization of Indolyl-Containing 4-Hydroxy-2-Pyridone Type II DNA Topoisomerase Inhibitors Active against Multidrug Resistant Gram-negative Bacteria” (J Med Chem, 2018)
